Source: ChEMBL document CHEMBL5661979, “Pharmacological inhibition of BMK1 suppresses tumor growth through promyelocytic leukemia protein” (Cancer Cell, 2010)

What was measured:
[1] = target: Tyrosine-protein kinase receptor UFO (Homo sapiens) (UniProt P30530); assay: Inhibition of AXL in human HeLa cells lysate at 2 uM pre incubated for 15 mins followed by ADP acyl phosphate probe addition and measured after 10 mins by LC-MS/MS analysis relative to control; type: subcellular; settings: time 25.0 min
Summary of the method: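 KiNativ-type profiling in HeLa lysate (5 mg/mL total protein). Lysate preincubated 15 min with inhibitor at 50, 10, 2, 0.8 or 0 μM, then ATP or ADP acylphosphate probe added (5 μM final) for 10 min. Reaction stopped with urea and analysed by targeted MS, using up to four fragment ions per kinase peptide-probe conjugate. % inhibition calculated against untreated lysate. Duplicate reactions.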

[2] = Inhibition of PRKX/PRKY in human HeLa cells lysate pre incubated for 15 mins followed by ADP acyl phosphate probe addition and measured after 10 mins by LC-MS/MS analysis; type: subcellular
[3] = target: Serine/threonine-protein kinase PLK4 (Homo sapiens, UniProt O00444); assay: Binding affinity to PLK4 (unknown origin) assessed as dissociation constant by ATP-competition binding assay
Sequence of Serine/threonine-protein kinase PLK4 (O00444 whole entry): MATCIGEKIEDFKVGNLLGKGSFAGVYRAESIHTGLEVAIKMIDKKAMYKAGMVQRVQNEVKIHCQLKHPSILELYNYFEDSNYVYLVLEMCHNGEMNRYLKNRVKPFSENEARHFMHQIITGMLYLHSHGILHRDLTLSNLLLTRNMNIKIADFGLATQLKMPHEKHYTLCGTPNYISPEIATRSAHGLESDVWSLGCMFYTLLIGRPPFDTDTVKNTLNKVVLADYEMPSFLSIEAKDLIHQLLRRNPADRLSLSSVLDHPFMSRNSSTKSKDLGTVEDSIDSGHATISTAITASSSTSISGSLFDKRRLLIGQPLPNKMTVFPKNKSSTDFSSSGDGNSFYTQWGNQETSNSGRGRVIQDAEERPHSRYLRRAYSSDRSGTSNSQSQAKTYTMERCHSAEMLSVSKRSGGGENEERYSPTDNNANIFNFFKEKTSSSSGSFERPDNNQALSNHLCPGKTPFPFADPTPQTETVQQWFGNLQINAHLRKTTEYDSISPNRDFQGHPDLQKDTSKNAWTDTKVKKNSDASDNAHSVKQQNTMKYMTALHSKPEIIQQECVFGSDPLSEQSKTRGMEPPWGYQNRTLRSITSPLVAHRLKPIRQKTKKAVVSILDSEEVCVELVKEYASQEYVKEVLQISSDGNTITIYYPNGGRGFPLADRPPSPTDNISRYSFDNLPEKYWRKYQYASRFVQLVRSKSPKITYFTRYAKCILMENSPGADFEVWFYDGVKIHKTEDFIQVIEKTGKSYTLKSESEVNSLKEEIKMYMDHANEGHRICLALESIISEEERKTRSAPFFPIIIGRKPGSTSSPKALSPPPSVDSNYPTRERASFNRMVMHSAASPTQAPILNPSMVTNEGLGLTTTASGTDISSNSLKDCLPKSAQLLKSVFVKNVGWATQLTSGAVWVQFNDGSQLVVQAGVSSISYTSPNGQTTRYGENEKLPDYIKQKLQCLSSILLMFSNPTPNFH

[4] = target: T1, Non-receptor tyrosine-protein kinase TNK1 (Homo sapiens) (UniProt Q13470); assay: Inhibition of TNK1 in human HeLa cells lysate at 50 uM pre incubated for 15 mins followed by ADP acyl phosphate probe addition and measured after 10 mins by LC-MS/MS analysis relative to control; type: subcellular; settings: time 25.0 min
T1 sequence (whole entry): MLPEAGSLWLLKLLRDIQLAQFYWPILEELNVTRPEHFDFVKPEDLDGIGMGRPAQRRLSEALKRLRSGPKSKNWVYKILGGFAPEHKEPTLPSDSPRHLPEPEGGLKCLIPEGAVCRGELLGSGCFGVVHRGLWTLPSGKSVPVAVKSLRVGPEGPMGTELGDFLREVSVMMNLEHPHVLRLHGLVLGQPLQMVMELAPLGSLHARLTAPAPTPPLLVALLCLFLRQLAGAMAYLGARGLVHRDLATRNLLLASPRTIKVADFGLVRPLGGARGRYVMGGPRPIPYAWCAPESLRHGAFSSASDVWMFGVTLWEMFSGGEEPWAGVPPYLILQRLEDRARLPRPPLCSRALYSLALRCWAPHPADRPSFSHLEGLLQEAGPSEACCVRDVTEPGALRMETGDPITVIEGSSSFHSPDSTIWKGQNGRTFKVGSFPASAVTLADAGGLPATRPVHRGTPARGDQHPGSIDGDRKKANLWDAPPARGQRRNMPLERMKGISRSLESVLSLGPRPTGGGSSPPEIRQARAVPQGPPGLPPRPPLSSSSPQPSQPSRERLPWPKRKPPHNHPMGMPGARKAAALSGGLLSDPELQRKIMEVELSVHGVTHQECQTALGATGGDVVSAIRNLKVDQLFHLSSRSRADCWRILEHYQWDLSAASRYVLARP

[5] = Inhibition of PCTAIRE2/3 in human HeLa cells lysate at 2 uM pre incubated for 15 mins followed by ADP acyl phosphate probe addition and measured after 10 mins by LC-MS/MS analysis relative to control; settings: 25 min, condition cancer
[6] = target: Serine/threonine-protein kinase Nek1 (Homo sapiens) (UniProt Q96PY6); assay: Inhibition of NEK1 in human HeLa cells lysate at 2 uM pre incubated for 15 mins followed by ATP acyl phosphate probe addition and measured after 10 mins by LC-MS/MS analysis relative to control; type: subcellular; settings: time 25.0 min
[7] = target: T2, Mitogen-activated protein kinase kinase kinase 7 (Homo sapiens) (UniProt O43318); assay: Inhibition of TAK1 in human HeLa cells lysate at 50 uM pre incubated for 15 mins followed by ATP acyl phosphate probe addition and measured after 10 mins by LC-MS/MS analysis relative to control; type: subcellular; settings: time 25.0 min
T2 sequence (whole entry): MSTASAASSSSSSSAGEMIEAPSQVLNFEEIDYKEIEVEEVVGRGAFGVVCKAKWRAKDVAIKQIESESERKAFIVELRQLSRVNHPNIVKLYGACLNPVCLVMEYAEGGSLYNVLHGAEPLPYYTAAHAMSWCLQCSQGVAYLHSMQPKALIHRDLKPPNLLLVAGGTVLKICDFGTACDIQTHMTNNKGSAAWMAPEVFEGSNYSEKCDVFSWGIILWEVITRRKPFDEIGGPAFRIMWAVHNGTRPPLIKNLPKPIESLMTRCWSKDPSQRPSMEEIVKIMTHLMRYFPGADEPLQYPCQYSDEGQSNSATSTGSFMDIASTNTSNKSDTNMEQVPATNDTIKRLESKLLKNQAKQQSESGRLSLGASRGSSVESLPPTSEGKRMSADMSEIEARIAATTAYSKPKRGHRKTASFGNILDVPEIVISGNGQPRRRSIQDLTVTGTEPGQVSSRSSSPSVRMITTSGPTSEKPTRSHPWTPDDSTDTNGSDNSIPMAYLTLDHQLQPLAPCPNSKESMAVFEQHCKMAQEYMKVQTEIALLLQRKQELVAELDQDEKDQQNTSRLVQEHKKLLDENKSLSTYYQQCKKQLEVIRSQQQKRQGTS

eIF-2-alpha kinase GCN2 = eIF-2-alpha kinase GCN2 (Homo sapiens, UniProt Q9P2K8); assay: Inhibition of GCN2 in human HeLa cells lysate at 50 uM pre incubated for 15 mins followed by ATP acyl phosphate probe addition and measured after 10 mins by LC-MS/MS analysis relative to control; type: subcellular; settings: time 25.0 min
Sequence of eIF-2-alpha kinase GCN2 (Q9P2K8 whole entry): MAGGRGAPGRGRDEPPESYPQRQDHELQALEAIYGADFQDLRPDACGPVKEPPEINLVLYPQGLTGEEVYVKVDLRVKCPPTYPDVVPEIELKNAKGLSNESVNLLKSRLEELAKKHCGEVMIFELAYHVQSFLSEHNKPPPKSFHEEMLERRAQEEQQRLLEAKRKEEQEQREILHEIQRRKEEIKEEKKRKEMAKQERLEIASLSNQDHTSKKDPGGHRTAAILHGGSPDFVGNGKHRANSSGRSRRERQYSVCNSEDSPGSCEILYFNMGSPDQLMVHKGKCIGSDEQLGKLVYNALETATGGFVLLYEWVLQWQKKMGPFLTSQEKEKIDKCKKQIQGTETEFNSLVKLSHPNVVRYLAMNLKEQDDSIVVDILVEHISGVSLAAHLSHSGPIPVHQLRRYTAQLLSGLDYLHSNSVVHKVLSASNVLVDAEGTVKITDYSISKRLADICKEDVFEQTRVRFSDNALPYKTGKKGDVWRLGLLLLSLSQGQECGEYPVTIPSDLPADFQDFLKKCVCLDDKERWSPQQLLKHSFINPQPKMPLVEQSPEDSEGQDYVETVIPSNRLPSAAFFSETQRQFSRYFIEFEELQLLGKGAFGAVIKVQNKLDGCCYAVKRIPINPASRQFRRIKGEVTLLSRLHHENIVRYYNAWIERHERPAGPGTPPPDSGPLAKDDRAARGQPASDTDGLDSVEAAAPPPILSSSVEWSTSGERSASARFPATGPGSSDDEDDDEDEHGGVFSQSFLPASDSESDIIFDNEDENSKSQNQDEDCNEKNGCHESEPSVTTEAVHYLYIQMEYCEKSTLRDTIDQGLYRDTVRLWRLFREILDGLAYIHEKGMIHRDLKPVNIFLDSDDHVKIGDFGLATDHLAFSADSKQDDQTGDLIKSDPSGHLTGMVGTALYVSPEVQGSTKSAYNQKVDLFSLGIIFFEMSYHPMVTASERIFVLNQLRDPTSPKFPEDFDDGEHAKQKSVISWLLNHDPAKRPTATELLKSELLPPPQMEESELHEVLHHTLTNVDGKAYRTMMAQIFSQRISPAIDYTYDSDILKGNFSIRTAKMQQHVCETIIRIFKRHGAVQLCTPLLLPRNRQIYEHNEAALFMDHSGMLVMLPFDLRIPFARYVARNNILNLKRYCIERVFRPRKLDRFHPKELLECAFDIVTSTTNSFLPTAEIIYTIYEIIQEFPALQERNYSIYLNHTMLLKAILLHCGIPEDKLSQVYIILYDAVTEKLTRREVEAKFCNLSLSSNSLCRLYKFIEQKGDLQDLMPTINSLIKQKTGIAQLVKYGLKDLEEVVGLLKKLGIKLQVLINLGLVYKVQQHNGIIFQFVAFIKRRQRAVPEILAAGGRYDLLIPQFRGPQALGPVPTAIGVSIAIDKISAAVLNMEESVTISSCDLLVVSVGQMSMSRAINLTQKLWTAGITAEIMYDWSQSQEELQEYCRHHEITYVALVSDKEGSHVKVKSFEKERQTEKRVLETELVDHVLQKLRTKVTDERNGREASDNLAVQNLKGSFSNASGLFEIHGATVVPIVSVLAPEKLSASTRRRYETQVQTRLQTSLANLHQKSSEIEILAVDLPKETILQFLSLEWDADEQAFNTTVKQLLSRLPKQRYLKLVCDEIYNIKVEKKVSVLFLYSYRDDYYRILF

[8] = target: MAP/microtubule affinity-regulating kinase 3 (Homo sapiens, UniProt P27448); assay: Inhibition of MARK3 in human HeLa cells lysate at 50 uM pre incubated for 15 mins followed by ADP acyl phosphate probe addition and measured after 10 mins by LC-MS/MS analysis relative to control; type: subcellular; settings: time 25.0 min
Sequence of MAP/microtubule affinity-regulating kinase 3 (P27448 whole entry, looked up): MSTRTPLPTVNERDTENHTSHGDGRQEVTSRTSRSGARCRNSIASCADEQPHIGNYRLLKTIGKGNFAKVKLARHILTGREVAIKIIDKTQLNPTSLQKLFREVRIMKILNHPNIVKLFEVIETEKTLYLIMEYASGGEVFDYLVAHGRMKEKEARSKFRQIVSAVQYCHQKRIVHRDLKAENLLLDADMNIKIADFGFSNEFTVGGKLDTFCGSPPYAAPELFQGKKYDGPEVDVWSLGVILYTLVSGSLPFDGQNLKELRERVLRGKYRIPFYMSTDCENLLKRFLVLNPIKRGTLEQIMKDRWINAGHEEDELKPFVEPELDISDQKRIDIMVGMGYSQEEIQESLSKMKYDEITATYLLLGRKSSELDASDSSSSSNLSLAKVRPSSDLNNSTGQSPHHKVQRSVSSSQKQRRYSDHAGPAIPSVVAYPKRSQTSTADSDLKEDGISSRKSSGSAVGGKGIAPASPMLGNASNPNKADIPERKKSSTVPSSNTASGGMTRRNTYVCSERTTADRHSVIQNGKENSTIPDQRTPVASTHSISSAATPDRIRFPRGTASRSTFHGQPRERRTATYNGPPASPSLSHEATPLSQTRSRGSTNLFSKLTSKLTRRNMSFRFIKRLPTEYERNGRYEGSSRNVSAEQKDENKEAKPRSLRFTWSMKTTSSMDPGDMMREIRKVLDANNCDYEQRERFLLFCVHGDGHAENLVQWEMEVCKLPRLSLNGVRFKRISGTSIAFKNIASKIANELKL

[9] = target: T3, Dual specificity mitogen-activated protein kinase kinase 6 (Homo sapiens) (UniProt P52564); assay: Inhibition of MAP2K6 in human HeLa cells lysate at 10 uM pre incubated for 15 mins followed by ADP acyl phosphate probe addition and measured after 10 mins by LC-MS/MS analysis relative to control; type: subcellular; settings: time 25.0 min
T3 sequence (whole entry): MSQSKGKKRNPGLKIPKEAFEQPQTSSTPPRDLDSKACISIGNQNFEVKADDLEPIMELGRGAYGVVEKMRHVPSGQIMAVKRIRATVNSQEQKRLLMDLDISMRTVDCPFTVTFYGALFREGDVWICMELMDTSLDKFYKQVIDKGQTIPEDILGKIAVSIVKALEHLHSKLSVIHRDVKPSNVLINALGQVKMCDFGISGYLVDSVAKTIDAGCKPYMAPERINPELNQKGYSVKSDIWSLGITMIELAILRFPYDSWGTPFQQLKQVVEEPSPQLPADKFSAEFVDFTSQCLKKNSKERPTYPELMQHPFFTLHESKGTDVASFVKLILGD

Ephrin type-A receptor 2 = Ephrin type-A receptor 2 (Homo sapiens, UniProt P29317); assay: Inhibition of EphA2 in human HeLa cells lysate pre incubated for 15 mins followed by ATP acyl phosphate probe addition and measured after 10 mins by LC-MS/MS analysis; type: subcellular
Sequence of Ephrin type-A receptor 2 (P29317 whole entry): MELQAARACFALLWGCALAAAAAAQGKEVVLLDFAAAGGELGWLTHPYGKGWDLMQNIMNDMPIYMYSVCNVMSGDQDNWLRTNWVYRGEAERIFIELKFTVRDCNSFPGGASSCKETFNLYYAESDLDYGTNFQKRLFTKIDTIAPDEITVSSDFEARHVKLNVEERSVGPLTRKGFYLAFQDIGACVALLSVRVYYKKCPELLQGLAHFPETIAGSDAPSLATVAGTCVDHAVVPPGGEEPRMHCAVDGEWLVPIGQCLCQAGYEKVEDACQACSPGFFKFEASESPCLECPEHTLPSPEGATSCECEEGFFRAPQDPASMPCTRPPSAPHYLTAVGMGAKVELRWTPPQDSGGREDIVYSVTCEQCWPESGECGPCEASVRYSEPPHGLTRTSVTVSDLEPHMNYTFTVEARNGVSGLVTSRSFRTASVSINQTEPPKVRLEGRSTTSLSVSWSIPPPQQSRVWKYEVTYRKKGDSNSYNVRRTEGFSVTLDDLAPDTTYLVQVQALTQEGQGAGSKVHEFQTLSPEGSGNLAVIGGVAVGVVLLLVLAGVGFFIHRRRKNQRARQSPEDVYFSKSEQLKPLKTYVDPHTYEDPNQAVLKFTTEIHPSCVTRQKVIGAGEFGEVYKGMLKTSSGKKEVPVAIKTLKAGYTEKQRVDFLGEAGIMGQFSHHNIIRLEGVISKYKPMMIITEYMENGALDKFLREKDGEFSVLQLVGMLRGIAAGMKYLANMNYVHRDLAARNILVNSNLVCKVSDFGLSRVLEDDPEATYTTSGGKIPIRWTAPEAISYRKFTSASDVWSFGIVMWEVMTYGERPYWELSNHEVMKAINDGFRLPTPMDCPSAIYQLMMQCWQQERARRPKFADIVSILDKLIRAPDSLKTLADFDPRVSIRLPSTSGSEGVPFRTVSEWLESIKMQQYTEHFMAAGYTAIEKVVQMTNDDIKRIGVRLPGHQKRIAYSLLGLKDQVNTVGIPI

[10] = target: Rho-associated protein kinase (Homo sapiens, UniProt O75116+Q13464); assay: Inhibition of ROCK1/2 in human HeLa cells lysate pre incubated for 15 mins followed by ATP acyl phosphate probe addition and measured after 10 mins by LC-MS/MS analysis; type: subcellular

SMILES: CCOc1cc(N2CCC(O)CC2)ccc1Nc1ncc2c(n1)N(C)c1ccccc1C(=O)N2C
- inhibition [1]: 13.1%
- IC50 [2]: > 50 µM
- Kd [3]: 0.6 µM
- inhibition [4]: 82.2%
- inhibition at 2 µM [5]: 10.1%
- inhibition [6]: 6.1%
- inhibition [7]: 15.7%
- inhibition (eIF-2-alpha kinase GCN2): 7%
- inhibition [8]: -3.3%
- inhibition [9]: 5.6%
- IC50 (Ephrin type-A receptor 2): > 50 µM
- IC50 [10]: > 50 µM
